Compound activity (PubChem BioAssay)
Rows were chosen to be rich in hits. Some 0.77% of all compounds tested hit in one or more screens of this group.
hIAP inh – blocks human intestinal alkaline phosphatase | inhibition, % at 10 µM | AID 2544 | purified IAP, CDP-Star luminescence, 30 min | hit rate 0.12% among 330,000 | P09923;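 active = inhibition reaching a set limit with compound at 10 µM in the primary screen, cut at about 35% in these data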
Target sequence (P09923 whole entry, looked up): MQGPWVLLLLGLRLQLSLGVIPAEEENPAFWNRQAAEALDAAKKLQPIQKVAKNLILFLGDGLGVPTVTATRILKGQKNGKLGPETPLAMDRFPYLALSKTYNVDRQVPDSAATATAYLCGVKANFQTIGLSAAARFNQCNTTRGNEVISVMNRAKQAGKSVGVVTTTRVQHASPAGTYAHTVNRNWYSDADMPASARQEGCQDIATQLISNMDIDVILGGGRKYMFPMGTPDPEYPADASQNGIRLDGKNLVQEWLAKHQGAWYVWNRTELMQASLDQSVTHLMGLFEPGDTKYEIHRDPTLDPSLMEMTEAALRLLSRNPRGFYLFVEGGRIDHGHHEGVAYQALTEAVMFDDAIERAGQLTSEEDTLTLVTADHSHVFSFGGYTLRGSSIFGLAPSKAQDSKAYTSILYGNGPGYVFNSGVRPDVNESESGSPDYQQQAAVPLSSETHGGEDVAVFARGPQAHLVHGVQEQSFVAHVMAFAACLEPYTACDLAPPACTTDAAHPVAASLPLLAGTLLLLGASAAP
mIAP inh – blocks mouse intestinal alkaline phosphatase; purified mouse IAP, CDP-Star luminescence, 30 min; inhibition, % at 10 µM; hit rate 0.2% among 330,000; AID 2806;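 active = inhibition of at least 40% at 10 µM in the primary screen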
mIAP activ – mouse IAP activation; muIAP, CDP-Star luminescence, 30 min; stronger effect = higher value; 1 = vehicle-only enzyme signal, 0 = enzyme-free wells; activation factor at 10 µM; hit rate 0.24% among 330,000;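 active = activation factor of at least 2 at 20 µM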
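System: mouse IAP enzyme. Reagent: CDP-Star chemiluminescent phosphatase substrate. Benchmarks: DMSO wells, no-enzyme wells. Times: 30 min enzyme-substrate-compound incubation at room temperature. Detection: luminescence from enzymatic CDP-Star hydrolysis. Doses: test compounds delivered from DMSO solution.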
hIAP activ – human IAP activation. P09923. purified human IAP, CDP-Star luminescence, 30 min; stronger effect = higher value; 1 = vehicle-only enzyme, 0 = enzyme-free background. activation factor at 10 µM. hit rate 0.16% among 330,000. AID 2524;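 active = activation factor of the enzyme at least 2-fold when tested at 20 µM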
bIAP inh – intestinal alkaline phosphatase (bovine) inhibition. purified bovine IAP, CDP-star luminescence, 30 min. inhibition, % at 20 µM. 190,000 tested, under 10 active. AID 1019;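 active = over 50% inhibition of intestinal alkaline phosphatase at 20 µM in the single-dose screen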
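Assay system: bovine IAP enzyme; medium: DEA buffer 100 mM, pH 9.8, with MgCl2 1.0 mM, ZnCl2 0.02 mM; doses: 20 µM single dose; incubation: enzyme reaction for 30 min at room temperature; detection: CDP-star luminescence signal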
bIAP act – increases bovine intestinal alkaline phosphatase activity; purified bovine IAP, CDP-star luminescence, 30 min; stronger effect = higher value; fold of DMSO-control signal, blank-subtracted; activation factor at 20 µM; hit rate 0.17% among 200,000;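 active = activation factor of 2 or more at 20 µM, a signal rise over negative controls twice the positive control's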
hIAP act confirm – human IAP activation confirmation | shares compounds with hIAP activ | purified IAP, CDP-Star luminescence, 30 min; stronger effect = lower value | activation (%Activity, negative = activation), % at 8.3 µM | hit rate 10% among 880;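 active = at least twofold enzyme activation in any of six single-dose repeats, which the averaged readout prints as negative percent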
A number is an active result; – = inactive; · = no result shown.

SMILES	hIAP inh	mIAP inh	mIAP activ	hIAP activ	bIAP inh	bIAP act	hIAP act confirm
COc1ccc(S(=O)(=O)N(C)C[C@H]2Oc3ccc(NC(=O)Nc4ccc(C(F)(F)F)cc4)cc3C(=O)N([C@H](C)CO)C[C@@H]2C)cc1	–	–	–	–	·	·	·
COc1cc(Nc2ccccc2Cl)c([N+](=O)[O-])nc1[N+](=O)[O-]	–	–	–	–	–	–	·
CCO/C=N/c1c(C#N)c2c(c(=S)n1C)COC(C)(C)C2	–	–	–	–	–	–	·
N#CCC(=O)Nc1ccc(C(=O)NNC(=S)NC2CCCCC2)cc1	–	–	–	–	·	·	·
O=C(CSc1nc2ccccc2c(=O)n1Cc1ccco1)NCc1ccco1	–	–	–	–	–	–	·
O=C(CN1C(=O)NC2(CCCc3ccccc32)C1=O)Nc1ccccc1OC(F)F (stereo not given)	–	–	–	–	·	·	·
O=C1CC(c2ccccc2)Oc2cc(O)cc(O)c21 (stereo not given)	–	–	–	–	·	·	·
COc1ccccc1NC(=S)NCc1ccccc1	–	–	–	–	·	·	·
COc1ccc(CN2CCC(n3nccc3NC(=O)CCc3ccccc3)CC2)c(C)c1C	–	–	2.05	2.31	·	·	–
COc1ccc2nc(N3CCC(O)CC3)c(C#N)cc2c1	35.0	–	–	–	–	–	–
COc1ccc(-n2cc(CNCc3cccnc3)c(-c3cccc(F)c3)n2)cc1	–	–	–	–	–	–	·
O=C(O)C1CCC(=O)N1Cc1ccc(F)cc1 (stereo not given)	–	–	–	–	–	–	·
Cc1nc2c3ccccc3nc(NNC(=O)CCC(=O)N3CCCC(C)C3)n2n1 (stereo not given)	–	–	–	2.54	·	·	-41.6
CCCC(=O)Nc1nc2nc(-c3ccccc3)cc(-c3ccccc3)n2n1	–	–	–	–	–	–	·
CCOc1ccc(CN2CCC(n3nccc3NC(=O)CCCc3ccccc3)CC2)cc1	–	–	2.21	3.17	·	·	–
Cc1nc2c3ccccc3nc(NNC(=O)CCC(=O)N3CCN(c4ccccc4)CC3)n2n1	–	–	–	2.3	·	·	–
COc1ccc(-n2cc(CNCCc3nc(C)cc(C)n3)c(-c3ccccc3Cl)n2)cc1	–	–	–	–	–	–	·
O=C(Cc1ccccc1)NNC(=S)Nc1ccc(Cl)cc1	–	–	–	2.1	–	–	–
CCCOc1ccc(C(=O)NNC(=S)NC(=O)c2ccccc2[N+](=O)[O-])cc1	–	–	–	2.1	·	·	–
COc1ccc(C2=NO[C@H]3C[C@](C(=O)NC(C)C)(S(=O)(=O)c4ccccc4)C[C@@H]23)cc1	–	–	–	–	·	·	·
COc1ccccc1C(=O)Nc1nnc(S(=O)(=O)N2CCCCCC2)s1	–	–	–	–	·	·	·
NS(=O)(=O)c1ccc(CCNCc2ccccc2OCc2ccc(F)cc2)cc1	–	–	–	–	·	·	·
COc1cccc(C(=O)NCC(=O)NNc2ncnc(N)c2[N+](=O)[O-])c1	–	–	–	2.71	–	–	–
CC(C)OC(=O)CSc1nnc(-c2ccc([N+](=O)[O-])cc2)o1	–	–	–	–	–	–	·
CC(C)CCNC(=O)C1CCN(C(=O)N(C)C)CC1	47	–	–	–	–	–	–
SMILES	hIAP inh	mIAP inh	mIAP activ	hIAP activ	bIAP inh	bIAP act	hIAP act confirm
CCOC(=O)N1CCN(Cc2nc(C3CC3)no2)CC1	–	–	–	–	–	–	·
O=c1c2ccccc2nc(N/N=C/c2ccc(O)cc2)n1O	–	–	–	–	–	–	·
COc1ccc(-n2nc3c(c2NC(=O)c2ccc(S(=O)(=O)N4CCOCC4)cc2)CS(=O)C3)cc1 (stereo not given)	–	–	–	–	–	–	·
COc1cc(NC(=O)C2CCN(S(=O)(=O)c3ccc(Cl)cc3)CC2)ccc1-n1cnnn1	–	–	2.3	–	–	–	·
CCCCC(=O)NNC(=S)NC(=O)c1cccc([N+](=O)[O-])c1	–	–	–	–	–	–	·
O=C(C1CCCO1)N1CCN(C(=S)Nc2ccc(Cl)cc2)CC1 (stereo not given)	–	–	–	–	–	2.4	·
O=C(c1ccc(S(=O)(=O)N2CCOCC2)cc1)N1CCN(c2ccccn2)CC1	–	–	–	–	–	–	·
C/C(=N\N(Cc1ccccc1)c1ccccc1)c1ccncc1	39	–	–	–	–	–	–
COc1ccc(-c2ccc(OC)cc2C(=O)O)cc1	35.9	–	–	–	–	–	–
COc1ccc(N2CCN(CCNC(=O)CCC(=O)NNc3nc4ccccc4c4nc(C)nn34)CC2)cc1	–	–	–	2.45	·	·	–
COc1cccc(/C=N/NC(=O)CNC(=O)c2ccncc2)c1O	–	–	–	2.16	·	·	–
CC1C=CCC2C(=O)N(c3cc(Cl)ccc3O)C(=O)C12 (stereo not given)	–	–	–	–	–	–	·
COc1cc(CSc2ncn[nH]2)c(OC)cc1CSc1ncn[nH]1	–	–	–	2.71	–	–	–
C=CCn1c(SCC(=O)NC2CC2)nnc1-c1cccc(OC)c1	40.6	–	–	–	·	·	–
CN(C)S(=O)(=O)c1cccc(NC(=O)COC(=O)CCC(=O)c2cccs2)c1	–	–	–	–	–	–	·
CCSc1nnc(NC(=O)c2ccc3ccccc3n2)s1	–	–	–	2.13	–	–	–
NC(=O)NC[C@@H]1CC[C@@H](Cc2ccc(-c3ccccc3)cc2)O1	·	–	–	·	·	·	·
CCN(CC)c1ccc(/C=N/NC(=O)c2nnn(-c3nonc3N)c2C(C)C)c(O)c1	–	–	–	2	·	·	–
CN(CC(=O)Nc1ccccc1F)CC(=O)Nc1ccc(F)c(F)c1F	–	–	–	2.11	–	–	–
Cc1cccc(NCc2nc3ccccc3n2Cc2ccccc2)c1	–	–	–	–	–	9.5	·
CC(=O)c1cccc(NS(=O)(=O)c2ccc(C(=O)Nc3ccccc3)cc2)c1	–	–	–	–	·	·	·
Cc1cccc(C)c1Nc1ncnc(N)c1[N+](=O)[O-]	–	–	–	–	–	–	·
CCCCCCC(=O)N=Nc1c(O)[nH]c2ccc([N+](=O)[O-])cc12	–	–	–	–	–	–	·
COc1cc(CN2CCC(n3nccc3NC(=O)CCCc3ccccc3)CC2)ccc1F	–	–	–	2.01	·	·	–
O=C(O)c1cc(Br)ccc1NS(=O)(=O)c1cccc2nsnc12	–	–	–	–	·	·	·
CC1(C)C2CC[C@]1(C)C(=O)N(CCCCN1CCN(c3ccccn3)CC1)C2=O	–	–	–	–	·	·	·
C=CCNC(=S)NNC(=O)c1ccc(OCCCC)cc1	–	–	–	2.1	–	–	–
Cc1ccc(-c2[nH]ncc2C(=O)c2cccc(F)c2)c(O)c1	–	–	–	2.05	·	·	–
NC(=O)c1ccc(NC(=O)C2CCCC2)cc1	–	–	–	2.58	·	·	-40.2
CCOC(=O)N1CCC(NC(=O)c2ccc3c(c2)N(Cc2ccc(C)cc2)CCS3)CC1	–	–	–	–	–	–	·
